# Laboratory results as given in PMC4919474 (EBioMedicine, 2016).
# Test system: Drosophila S3 cells
# Experiment: qHTS of OA-induced lipid droplet storage in S3 cells
# Type: cell-based
# Conditions: Drosophila melanogaster
# Summary of the method: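 Drosophila S3 cells in medium with 5% FCS receive library compounds at […] (46 μM to 3 nM, 1:5 steps). Droplets are induced with 400 μM oleic acid on fatty-acid-free BSA. After 18 h, cells are fixed and stained with BODIPY 493/503 (lipid) and CellTracker Red CMTPX (cell count), then read by 488 nm laser scanning. Lipid signal is normalised to cell number; dose-response curves are fitted.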
smiles,measurement,value
CCC/C=C/C/C=C/C=C/C=N/NN=O [TriacsinC],EC50,90 nM
